Source: ChEMBL document CHEMBL4261491, “Synthesis and synergistic antifungal effects of monoketone derivatives of curcumin against fluconazole-resistant Candida spp” (Medchemcomm, 2017)
≈ marks a conversion by molar mass, not a printed value.

Legend:
Candida albicans [1] = test: Antifungal activity against fluconazole-resistant Candida albicans clinical isolate 103 in presence of 8 ug/ml fluconazole by broth microdilution method; format: functional; details: for MIC80: Candida albicans, isolate 103
Method in brief: (§1)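 Broth microdilution per CLSI/NCCLS M27-A2 against FLC-resistant clinical isolates. MIC80 read for each compound alone and with fluconazole at 8.0 μg ml–1. C. albicans ATCC 90028 served as quality control. Curcumin was the positive control.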

Pichia kudriavzevii [2] = test: Antifungal activity against fluconazole-resistant Candida krusei clinical isolate 2159 by broth microdilution method; format: functional; method in brief: as §1
Candida albicans [3] = test: Antifungal activity against fluconazole-resistant Candida albicans clinical isolate 103 by broth microdilution method; format: functional; method in brief: as §1
Pichia kudriavzevii [4] = test: Antifungal activity against fluconazole-resistant Candida krusei clinical isolate 2159 in presence of 8 ug/ml fluconazole by broth microdilution method; format: functional; details: for MIC80: Pichia kudriavzevii, isolate 2159; method in brief: as §1
Candida tropicalis [5] = test: Antifungal activity against fluconazole-resistant Candida tropicalis clinical isolate 087 by broth microdilution method; format: functional; method in brief: as §1
Candida tropicalis [6] = test: Antifungal activity against fluconazole-resistant Candida tropicalis clinical isolate 087 in presence of 8 ug/ml fluconazole by broth microdilution method; format: functional; details: for MIC80: Candida tropicalis, isolate 087; method in brief: as §1
[7] = Cytotoxicity against HUVEC assessed as cell viability at 32 ug/ml after 24 hrs by MTT assay relative to control; format: cell-based; details: human, HUVEC cells; read-out: Activity
Method in brief: (§2)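 HUVECs grown in DMEM with 10% FCS and 100 μg ml–1 streptomycin, 5% CO2, 37 °C. Cells exposed to compounds at 16 and 32 μg ml–1 for 24 h, then incubated with MTT solution (5 mg ml–1) for 3 h. Optical density read at 570 nm. Viability expressed as percentage relative to drug-free control.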

[8] = Cytotoxicity against HUVEC assessed as cell viability at 16 ug/ml after 24 hrs by MTT assay relative to control; format: cell-based; details: human, HUVEC cells; read-out: Activity; method in brief: as §2

Question: With `CN(C)c1ccc(/C=C/C(=O)/C=C/c2ccc(N(C)C)cc2)cc1` as the compound, how does the “fractional inhibitory concentration index (FICI)” value (Candida albicans [1]) read?
Answer: >1.06

Question: And the MIC80 (Candida albicans [1])?
Answer: > 64 µg/mL

Question: And the MIC80 (Pichia kudriavzevii [2])?
Answer: > 64 µg/mL

Question: What about the MIC80 (Candida albicans [3]) of the same compound?
Answer: > 64 µg/mL

Question: What about the “fractional inhibitory concentration index (FICI)” value (Pichia kudriavzevii [4]) of the same compound?
Answer: >1.06

Question: What about the MIC80 (Pichia kudriavzevii [4]) of the same compound?
Answer: > 64 µg/mL

Question: What about the MIC80 (Candida tropicalis [5]) of the same compound?
Answer: > 64 µg/mL

Question: What about the “fractional inhibitory concentration index (FICI)” value (Candida tropicalis [6]) of the same compound?
Answer: 0.563

Question: And the MIC80 (Candida tropicalis [6])?
Answer: 32 µg/mL

Question: For `O=C1/C(=C/c2ccc(CO)o2)CC/C1=C\c1ccc(CO)o1`, which “fractional inhibitory concentration index (FICI)” value (Candida albicans [1]) is on record?
Answer: >1.06

Question: And the MIC80 (Candida albicans [1])?
Answer: > 64 µg/mL

Question: What about the MIC80 (Pichia kudriavzevii [2]) of the same compound?
Answer: > 64 µg/mL

Question: And the viability at 24 h, 32 ug/ml [7]?
Answer: 57%

Question: What about the MIC80 (Candida albicans [3]) of the same compound?
Answer: > 64 µg/mL

Question: And the “fractional inhibitory concentration index (FICI)” value (Pichia kudriavzevii [4])?
Answer: >1.06

Question: And the MIC80 (Pichia kudriavzevii [4])?
Answer: > 64 µg/mL

Question: What about the viability at 24 h, 16 ug/ml [8] of the same compound?
Answer: 68%

Question: And the MIC80 (Candida tropicalis [5])?
Answer: > 64 µg/mL

Question: What about the “fractional inhibitory concentration index (FICI)” value (Candida tropicalis [6]) of the same compound?
Answer: 0.125

Question: And the MIC80 (Candida tropicalis [6])?
Answer: 4 µg/mL

Question: What does the source list for `COc1ccc(/C=C/C(=O)/C=C/c2ccc(OC)cc2)cc1`?
Answer: fractional inhibitory concentration index (FICI) (Candida albicans [1]): >1.06; MIC80 (Candida albicans [1]): > 64 µg/mL; MIC80 (Pichia kudriavzevii [2]): > 64 µg/mL; MIC80 (Candida albicans [3]): > 64 µg/mL; fractional inhibitory concentration index (FICI) (Pichia kudriavzevii [4]): >1.06; MIC80 (Pichia kudriavzevii [4]): > 64 µg/mL; MIC80 (Candida tropicalis [5]): > 64 µg/mL; fractional inhibitory concentration index (FICI) (Candida tropicalis [6]): >1.06; MIC80 (Candida tropicalis [6]): > 64 µg/mL

Question: What does the source list for `O=C1/C(=C/c2ccc(O)cc2)CC/C1=C\c1ccc(O)cc1`?
Answer: fractional inhibitory concentration index (FICI) (Candida albicans [1]): >1.06; MIC80 (Candida albicans [1]): > 64 µg/mL; MIC80 (Pichia kudriavzevii [2]): > 64 µg/mL; viability at 24 h, 32 ug/ml [7]: 60%; MIC80 (Candida albicans [3]): > 64 µg/mL; fractional inhibitory concentration index (FICI) (Pichia kudriavzevii [4]): >1.06; MIC80 (Pichia kudriavzevii [4]): > 64 µg/mL; viability at 24 h, 16 ug/ml [8]: 69%; MIC80 (Candida tropicalis [5]): > 64 µg/mL; fractional inhibitory concentration index (FICI) (Candida tropicalis [6]): 0.188; MIC80 (Candida tropicalis [6]): 8 µg/mL

Question: Which “fractional inhibitory concentration index (FICI)” value (Candida albicans [1]) does the source give for `O=C(/C=C/c1ccco1)/C=C/c1ccco1` here?
Answer: >1.06

Question: What about the MIC80 (Candida albicans [1]) of the same compound?
Answer: > 64 µg/mL

Question: And the MIC80 (Pichia kudriavzevii [2])?
Answer: > 64 µg/mL

Question: And the MIC80 (Candida albicans [3])?
Answer: > 64 µg/mL

Question: And the “fractional inhibitory concentration index (FICI)” value (Pichia kudriavzevii [4])?
Answer: >1.06

Question: What about the MIC80 (Pichia kudriavzevii [4]) of the same compound?
Answer: > 64 µg/mL

Question: What about the MIC80 (Candida tropicalis [5]) of the same compound?
Answer: > 64 µg/mL

Question: What about the “fractional inhibitory concentration index (FICI)” value (Candida tropicalis [6]) of the same compound?
Answer: 0.313

Question: And the MIC80 (Candida tropicalis [6])?
Answer: 16 µg/mL

Question: Which “fractional inhibitory concentration index (FICI)” value (Candida albicans [1]) does the source give for `O=C(/C=C/c1cccs1)/C=C/c1cccs1` here?
Answer: 0.188

Question: What about the MIC80 (Candida albicans [1]) of the same compound?
Answer: 8 µg/mL

Question: And the MIC80 (Pichia kudriavzevii [2])?
Answer: > 64 µg/mL

Question: What about the viability at 24 h, 32 ug/ml [7] of the same compound?
Answer: 49%

Question: What about the MIC80 (Candida albicans [3]) of the same compound?
Answer: > 64 µg/mL

Question: What about the “fractional inhibitory concentration index (FICI)” value (Pichia kudriavzevii [4]) of the same compound?
Answer: >1.06

Question: What about the MIC80 (Pichia kudriavzevii [4]) of the same compound?
Answer: > 64 µg/mL

Question: And the viability at 24 h, 16 ug/ml [8]?
Answer: 84%

Question: What about the MIC80 (Candida tropicalis [5]) of the same compound?
Answer: > 64 µg/mL

Question: And the “fractional inhibitory concentration index (FICI)” value (Candida tropicalis [6])?
Answer: >1.06

Question: And the MIC80 (Candida tropicalis [6])?
Answer: > 64 µg/mL

Question: What does the source list for `O=C(/C=C/c1ccc2c(c1)OCO2)/C=C/c1ccc2c(c1)OCO2`?
Answer: fractional inhibitory concentration index (FICI) (Candida albicans [1]): 0.563; MIC80 (Candida albicans [1]): 32 µg/mL; MIC80 (Pichia kudriavzevii [2]): > 64 µg/mL; viability at 24 h, 32 ug/ml [7]: 71%; MIC80 (Candida albicans [3]): > 64 µg/mL; fractional inhibitory concentration index (FICI) (Pichia kudriavzevii [4]): 0.094; MIC80 (Pichia kudriavzevii [4]): 2 µg/mL; viability at 24 h, 16 ug/ml [8]: 88%; MIC80 (Candida tropicalis [5]): > 64 µg/mL; fractional inhibitory concentration index (FICI) (Candida tropicalis [6]): 0.313; MIC80 (Candida tropicalis [6]): 16 µg/mL

Question: What does the source list for `COc1cc(/C=C/C(=O)CC(=O)/C=C/c2ccc(O)c(OC)c2)ccc1O` [CURCUMIN]?
Answer: fractional inhibitory concentration index (FICI) (Candida albicans [1]): 0.188; MIC80 (Candida albicans [1]): 8 µg/mL; viability at 24 h, 32 ug/ml [7]: 22%; fractional inhibitory concentration index (FICI) (Pichia kudriavzevii [4]): 0.188; MIC80 (Pichia kudriavzevii [4]): 8 µg/mL; viability at 24 h, 16 ug/ml [8]: 80%; fractional inhibitory concentration index (FICI) (Candida tropicalis [6]): 0.188; MIC80 (Candida tropicalis [6]): 8 µg/mL

Question: With `O=C(/C=C/c1ccc(Br)cc1)/C=C/c1ccc(Br)cc1` as the compound, how does the “fractional inhibitory concentration index (FICI)” value (Candida albicans [1]) read?
Answer: >1.06

Question: What about the MIC80 (Candida albicans [1]) of the same compound?
Answer: > 64 µg/mL

Question: What about the MIC80 (Pichia kudriavzevii [2]) of the same compound?
Answer: > 64 µg/mL

Question: What about the MIC80 (Candida albicans [3]) of the same compound?
Answer: > 64 µg/mL

Question: And the “fractional inhibitory concentration index (FICI)” value (Pichia kudriavzevii [4])?
Answer: >1.06

Question: What about the MIC80 (Pichia kudriavzevii [4]) of the same compound?
Answer: > 64 µg/mL

Question: What about the MIC80 (Candida tropicalis [5]) of the same compound?
Answer: > 64 µg/mL

Question: What about the “fractional inhibitory concentration index (FICI)” value (Candida tropicalis [6]) of the same compound?
Answer: 0.563

Question: What about the MIC80 (Candida tropicalis [6]) of the same compound?
Answer: 32 µg/mL

Question: What does the source list for `COc1ccc(/C=C/C(=O)/C=C/c2ccc(OC)c(O)c2)cc1O`?
Answer: fractional inhibitory concentration index (FICI) (Candida albicans [1]): 0.563; MIC80 (Candida albicans [1]): 32 µg/mL; MIC80 (Pichia kudriavzevii [2]): > 64 µg/mL; MIC80 (Candida albicans [3]): > 64 µg/mL; fractional inhibitory concentration index (FICI) (Pichia kudriavzevii [4]): >1.06; MIC80 (Pichia kudriavzevii [4]): > 64 µg/mL; MIC80 (Candida tropicalis [5]): > 64 µg/mL; fractional inhibitory concentration index (FICI) (Candida tropicalis [6]): 0.188; MIC80 (Candida tropicalis [6]): 8 µg/mL

Question: With `O=C(/C=C/c1ccc(F)cc1)/C=C/c1ccc(F)cc1` as the compound, how does the “fractional inhibitory concentration index (FICI)” value (Candida albicans [1]) read?
Answer: >1.06

Question: And the MIC80 (Candida albicans [1])?
Answer: > 64 µg/mL

Question: What about the MIC80 (Pichia kudriavzevii [2]) of the same compound?
Answer: > 64 µg/mL

Question: And the viability at 24 h, 32 ug/ml [7]?
Answer: 43%

Question: And the MIC80 (Candida albicans [3])?
Answer: > 64 µg/mL

Question: And the “fractional inhibitory concentration index (FICI)” value (Pichia kudriavzevii [4])?
Answer: >1.06

Question: What about the MIC80 (Pichia kudriavzevii [4]) of the same compound?
Answer: > 64 µg/mL

Question: And the viability at 24 h, 16 ug/ml [8]?
Answer: 64%

Question: And the MIC80 (Candida tropicalis [5])?
Answer: > 64 µg/mL

Question: And the “fractional inhibitory concentration index (FICI)” value (Candida tropicalis [6])?
Answer: 0.188

Question: And the MIC80 (Candida tropicalis [6])?
Answer: 8 µg/mL

Question: Which “fractional inhibitory concentration index (FICI)” value (Candida albicans [1]) does the source give for `O=C(/C=C(O)/C=C/c1ccc(O)c(O)c1)/C=C/c1ccc(O)c(O)c1` here?
Answer: 0.125

Question: And the MIC80 (Candida albicans [1])?
Answer: 4 µg/mL

Question: And the MIC80 (Pichia kudriavzevii [2])?
Answer: 4 µg/mL (≈ 11.8 µM)

Question: What about the MIC80 (Candida albicans [3]) of the same compound?
Answer: 64 µg/mL (≈ 188 µM)

Question: And the “fractional inhibitory concentration index (FICI)” value (Pichia kudriavzevii [4])?
Answer: 0.563

Question: And the MIC80 (Pichia kudriavzevii [4])?
Answer: 2 µg/mL

Question: And the MIC80 (Candida tropicalis [5])?
Answer: 64 µg/mL (≈ 188 µM)

Question: And the “fractional inhibitory concentration index (FICI)” value (Candida tropicalis [6])?
Answer: 0.125

Question: What about the MIC80 (Candida tropicalis [6]) of the same compound?
Answer: 4 µg/mL
